Experimental data as given in ChEMBL document CHEMBL1641445, “Synthesis, antiprotozoal, antimicrobial, β-hematin inhibition, cytotoxicity and methemoglobin (MetHb) formation activities of bis(8-aminoquinolines)” (Bioorg Med Chem, 2011).
Calls of active or inactive are those of the source. The rule behind the calls is not given here.

Tests used:
Leishmania donovani = assay: Antileishmanial activity against promastigotes of Leishmania donovani by alamar blue assay; format: functional, organism-based; details: Leishmania donovani; for IC50: read-out: IC50
[1] = Inhibition of beta-hematin formation; format: functional
[2] = Hematotoxicity against RBC assessed as formation of methemoglobin at 20 ug/ml relative to control; format: cell-based; details: erythrocyte
How it was run: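 Metabolism-linked methemoglobin toxicity in vitro. Percent MetHb formation was determined at 20 µg/mL of compound relative to vehicle control.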

Plasmodium berghei [3] = assay: Antimalarial activity against Plasmodium berghei infected in mouse assessed as negative parasitemia level at 100 mg/kg, po qd for 4 days measured up to 7 days; format: functional, organism-based; design: dose 100 mg/kg
How it was run: (§1)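 Mice infected with P. berghei (sensitive strain), 6 per group, dosed orally at 10–100 mg/kg/day × 4. Suppression meant negative parasitemia in all treated animals up to D+7. Survivors were counted at D+60.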

Aspergillus fumigatus = assay: Antifungal activity against Aspergillus fumigatus ATCC 90906 at 20 ug/ml; format: functional, organism-based
Cryptococcus neoformans [4] = assay: Antifungal activity against Cryptococcus neoformans ATCC 90113; format: functional, organism-based
Pichia kudriavzevii = assay: Antifungal activity against Candida krusei at 20 ug/ml; format: functional, organism-based
Candida albicans [5] = assay: Antifungal activity against Candida albicans ATCC 90028 at 20 ug/ml; format: functional, organism-based
Plasmodium falciparum [6] = assay: Antimalarial activity against chloroquine-sensitive Plasmodium falciparum D6 by LDH assay; format: functional, organism-based; details: Plasmodium falciparum, D6; read-out: IC50
How it was run: (§2)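 Antiplasmodial activity was measured in vitro against P. falciparum blood-stage cultures. Read-out was parasite lactate dehydrogenase (LDH) activity, with IC50 values expressed in µg/mL. The same protocol was used for the D6 and W2 strains.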

Vero = assay: Cytotoxicity against african green monkey Vero cells up to 10 ug/ml by neutral red assay; format: cell-based; details: chlorocebus sabaeus
How it was run: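 Vero (monkey kidney) cells were exposed up to a highest concentration of 10 µg/mL. Viability was read by neutral red uptake.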

Nakaseomyces glabratus = assay: Antifungal activity against Candida glabrata at 20 ug/ml; format: functional, organism-based
Staphylococcus aureus [7] = assay: Antibacterial activity against methicillin-resistant Staphylococcus aureus ATCC 43300 by CLSI method; format: functional, organism-based
How it was run: (§3)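 Broth dilution method (NCCLS M7-A5). […] MIC is the lowest concentration allowing no detectable growth. MBC is the lowest concentration killing the organism. Highest test concentration was 20 µg/mL.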

Candida albicans [8] = assay: Antifungal activity against Candida albicans ATCC 90028; format: functional, organism-based
[9] = test system: Mycobacterium intracellulare; assay: Antibacterial activity against Mycobacterium intracellular ATCC 23068 at 20 ug/ml by CLSI method; format: functional, organism-based
Staphylococcus aureus [10] = assay: Antibacterial activity against Staphylococcus aureus by CLSI method; format: functional, organism-based
Plasmodium falciparum [11] = assay: Antimalarial activity against chloroquine-resistant Plasmodium falciparum W2 by LDH assay; format: functional, organism-based; details: Plasmodium falciparum, W2; read-out: IC50; how it was run: as §2
[12] = test system: Mycobacterium intracellulare; assay: Antibacterial activity against Mycobacterium intracellular ATCC 23068 by CLSI method; format: functional, organism-based
Cryptococcus neoformans [13] = assay: Antifungal activity against Cryptococcus neoformans ATCC 90113 at 20 ug/ml; format: functional, organism-based
Plasmodium berghei [14] = assay: Antimalarial activity against Plasmodium berghei infected in mouse assessed as complete elimination of malaria parasites from animals at 50 mg/kg, po qd for 4 days measured up to 60 days; format: functional, organism-based; design: dose 50 mg/kg
How it was run: (§4)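 Rodent P. berghei (sensitive strain) blood-schizontocidal model, 6 mice per group. Compounds were given orally once daily for 4 days at 10, 25, 50 or 100 mg/kg/day. Cure meant complete parasite elimination with survival to day D+60.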

Plasmodium berghei [15] = assay: Antimalarial activity against Plasmodium berghei infected in mouse assessed as complete elimination of malaria parasites from animals at 100 mg/kg, po qd for 4 days measured up to 60 days; format: functional, organism-based; design: dose 100 mg/kg; how it was run: as §4
Staphylococcus aureus [16] = assay: Antibacterial activity against methicillin-resistant Staphylococcus aureus ATCC 43300 at 20 ug/ml by CLSI method; format: functional, organism-based; how it was run: as §3
Plasmodium berghei [17] = assay: Antimalarial activity against Plasmodium berghei infected in mouse assessed as complete elimination of malaria parasites from animals at 25 mg/kg, po qd for 4 days measured up to 60 days; format: functional, organism-based; design: dose 25 mg/kg; how it was run: as §4
Plasmodium berghei [18] = assay: Antimalarial activity against Plasmodium berghei infected in mouse assessed as negative parasitemia level at 10 mg/kg, po qd for 4 days measured up to 7 days; format: functional, organism-based; design: dose 10 mg/kg; how it was run: as §1

Row | Compound | IC90 (Leishmania donovani) [µg/mL] | IC50 (Leishmania donovani) [µg/mL] | IC50 [1] [µM] | Methemoglobin formation [2] [%] | Activity (Aspergillus fumigatus) | IC50 (Cryptococcus neoformans [4]) [µg/mL] | MFC (Cryptococcus neoformans [4]) [µg/mL] | MIC (Cryptococcus neoformans [4]) [µg/mL] | Activity (Pichia kudriavzevii) | MFC (Candida albicans [5]) | MIC (Candida albicans [5]) | IC50 (Plasmodium falciparum [6]) [µg/mL] | Activity (Vero) | Activity (Nakaseomyces glabratus) | IC50 (Staphylococcus aureus [7]) [µg/mL] | MBC (Staphylococcus aureus [7]) [µg/mL] | MIC (Staphylococcus aureus [7]) [µg/mL] | IC50 (Candida albicans [8]) [µg/mL] | IC50 (Plasmodium falciparum [11]) [µg/mL] | IC50 [12] [µg/mL] | also measured
1 | COc1cc(NC(C)CCCNCOC(=O)NCCCC(C)Nc2cc(OC)cc3cccnc23)c2ncccc2c1.Cl.Cl (configuration not stated) | 38 | 20 | 101 | 5.3 | inactive | 4.5 | 5 | 5 | inactive | inactive | inactive | 2.6 | Non-toxic | inactive | – | – | – | – | – | – | Activity (Plasmodium berghei [3]): Active; IC50 (Candida albicans [5]): Not Active
2 | COc1cc(NC(C)CCCNC(=O)NC(CCCCN)C(=O)NCCCC(C)Nc2cc(OC)cc3ccc(C(C)(C)C)nc23)c2nc(C(C)(C)C)ccc2c1.Cl (single isomer, unassigned) | 36 | 21 | 45 | 2.25 | inactive | 6.45 | 10 | 10 | inactive | inactive | – | – | Non-toxic | inactive | 1.97 | 5 | 5 | 17.9 | 1.3 | 7.12 | MIC (Candida albicans [8]): 20 µg/mL; Activity (Plasmodium berghei [3]): Active; MBC [9]: inactive; IC50 (Staphylococcus aureus [10]): 2.58 µg/mL; MBC (Staphylococcus aureus [10]): 5 µg/mL; MIC (Staphylococcus aureus [10]): 5 µg/mL; MIC [12]: 20 µg/mL
3 | COc1cc(NC(C)CCCNC(=S)NCCCC(C)Nc2cc(OC)cc3cccnc23)c2ncccc2c1.Cl.Cl (configuration not stated) | 20 | 4 | > 1000 | 3.7 | inactive | 15 | – | – | inactive | inactive | – | 2.3 | Non-toxic | inactive | 3 | 10 | 5 | 10 | 2.4 | 4.5 | MFC (Cryptococcus neoformans [13]): inactive; MIC (Cryptococcus neoformans [13]): inactive
4 | COc1cc(NC(C)CCCNCCNCCNCCCC(C)Nc2cc(OC)cc3cccnc23)c2ncccc2c1.Cl.Cl (configuration not stated) | 27 | – | 180 | 8.4 | inactive | 15 | 20 | 20 | inactive | inactive | inactive | 2.6 | Non-toxic | inactive | – | – | – | – | 1.5 | 10 | Activity (Plasmodium berghei [14]): Active; Activity (Plasmodium berghei [15]): Active; IC50 (Staphylococcus aureus [16]): Not Active; MBC (Staphylococcus aureus [16]): inactive; MIC (Staphylococcus aureus [16]): inactive; Activity (Plasmodium berghei [17]): Active; IC50 (Candida albicans [5]): Not Active; MBC [12]: 20 µg/mL; MIC [12]: 20 µg/mL; Activity (Plasmodium berghei [18]): Active
5 | COc1cc(NC(C)CCCNC(=O)N[C@H](CCCN)C(=O)NCCCC(C)Nc2cc(OC)cc3ccc(C(C)(C)C)nc23)c2nc(C(C)(C)C)ccc2c1.Cl (some centres not stated) | 34 | 20 | 10.8 | 2.3 | inactive | 9.97 | 20 | – | inactive | inactive | inactive | – | Non-toxic | inactive | 1.78 | 5 | 5 | > 20 | 0.3 | 10 | Activity (Plasmodium berghei [14]): Active; Activity (Plasmodium berghei [15]): Active; Activity (Plasmodium berghei [17]): Active; MBC [9]: inactive; IC50 (Staphylococcus aureus [10]): 2.73 µg/mL; MBC (Staphylococcus aureus [10]): 5 µg/mL; MIC (Staphylococcus aureus [10]): 5 µg/mL; MIC [12]: 20 µg/mL; Activity (Plasmodium berghei [18]): Active
